# Screens deposited in PubChem by Sanford-Burnham Center for Chemical Genomics.
# A selection: hits, their analogues and other compounds. The true share with any hit is near 1.8%.
# TAG inh: reduces triacylglycerol accumulation in H9c2 cells; Nile Red lipid (TAG) fluorescence; cells loaded with 200 µM oleic acid; AID 651582; hit rate 0.66% among 230,000; inhibition, % at 12.5 µM;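 active = pattern-corrected inhibition of lipid staining of at least 50% with the nuclear-stain viability signal not falling by more than 50%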;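 also: 0% = DMSO wells and 100% = triacsin C control wells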
# hiPSC survival: enhancers of human iPSC single-cell survival; survival enhancement, % at 20 µM; hiPSC single-cell survival, ATPlite luminescence; 100% = ROCK inhibitor wells, 0% = DMSO; hit rate 0.044% among 360,000; in the data active = survival enhancement above about 18%;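 also: cells exposed to compounds for 16 hours before the ATP read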
# 697 NFkB inh: inhibitors of the PMA/ionomycin-induced NF-kB reporter in 697 B cells; 697 B-cell NF-kB luciferase reporter, 16 h; inhibition, % at 4 µM; hit rate 0.33% among 330,000; AID 435022; in the data active = inhibition above about 35%
# Jurkat NFkB inh: inhibitors of the PMA/ionomycin-induced NF-kB reporter in Jurkat cells | hit rate 0.53% among 330,000 | PMA/ionomycin-induced NF-kB luciferase reporter, luminescence | AID 435003 | inhibition, % at 4 µM; in the data active = inhibition above about 50%
# Gli-Sufu antag: Gli-Sufu pathway antagonism; Sufu-KO-LIGHT fibroblasts, Gli luciferase reporter luminescence; inhibition, % at 5 µM; hit rate 0.74% among 340,000;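 active = inhibition above about 55%, limit read from the data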;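 also: 0% = DMSO-treated cells and 100% = wells with medium but no cells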
# Hep lipid drop: hepatic lipid droplet formation modulation; AML12 mouse hepatocytes, oleate lipid droplets, BODIPY imaging; hit rate 0.4% among 240,000; AID 1656; inhibition, % at 6.5 µM;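 active = lipid droplet intensity inhibited by at least 50%, with more than 500 cells counted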
#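 Assay system: AML12 mouse liver cells | Compound dosing: One dose, 6.5 µM compound | Read-out basis: Droplet intensity reduction, % inhibition | Measured by: Fluorescence imaging, 20x objective, two fields per well | Schedule: Overnight treatment with compound plus oleate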
# Gli-Sufu confirm: Gli-SUFU antagonism confirmation, single concentration; shares compounds with Gli-Sufu antag; Sufu-KO-LIGHT cells, Gli luciferase reporter, luminescence; inhibition, % at 5 µM; hit rate 40% among 2,500;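 active = mean inhibition at 5 µM reaching about 45%, limit read from the data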;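 also: plate controls were DMSO-treated cells for no effect and wells lacking cells for full effect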
# Gli cytotox: cytotoxicity counter-screen for Gli-SUFU antagonists; shares compounds with Gli-Sufu antag; Sufu-KO-LIGHT cells cytotoxicity, ATP luminescence; cytotoxicity, % at 5 µM; hit rate 32% among 2,500;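 active = mean cytotoxicity at 5 µM above about 25%, limit read from the data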;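 also: cells exposed to compound overnight for roughly 16 to 18 hours; plate controls were DMSO wells with cells for no effect and medium without cells for full effect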
# Wnt3a cs: Wnt3a reporter inhibition counter-screen. shares compounds with Gli-Sufu antag. Wnt-LIGHT cells, Wnt3a-driven luciferase reporter, luminescence. inhibition, % at 6.25 µM. hit rate 20% among 2,500. AID 651995;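 active = mean inhibition above about 25%, limit read from the data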
# * marks the source's active call; other numbers are inactive results; x = no result given.
SMILES,TAG inh,hiPSC survival,697 NFkB inh,Jurkat NFkB inh,Gli-Sufu antag,Hep lipid drop,Gli-Sufu confirm,Gli cytotox,Wnt3a cs
CC(C)OCCCNc1ncnc2c1[nH]c1ccccc12,x,2,17,35,64*,-12,59*,40*,-31
CC(=O)c1ccc(N2CCN(C(=O)c3cc(-c4ccncc4)nc4ccc(Cl)cc34)CC2)cc1,17,0,-26,3,7,16,x,x,x
COc1ccc(-c2c(-c3cc(OC)cc(OC)c3)n(C)c3ccc(-c4ccc(S(N)(=O)=O)cc4)cc23)cc1,-145,-1,12,12,-6,x,x,x,x
CC(C)N(Cc1ccccc1)C(=O)CN1C(=O)COc2ccc(S(=O)(=O)N3CCCCCC3)cc21,x,0,-15,-1,2,4,x,x,x
COc1ccc(N2CCN(C(C)C(=O)N3CC(C)OC(C)C3)CC2)cc1 (stereo not drawn),-5,1,23,-6,54,-4,13,6,-2
CC(Sc1nnc(C2CC2)n1C1CC1)C(=O)c1ccc(Br)cc1 (stereo not drawn),-6,0,4,6,-3,x,x,x,x
CN1/C(=C/C(=O)COC(=O)CN2C(=O)C3CC=CCC3C2=O)C(C)(C)c2ccccc21 (stereo not drawn),-22,0,x,x,10,x,x,x,x
Cn1c(O)c(N=NC(=O)CNC(=O)c2cccnc2)c2ccccc21,x,0,11,4,51,12,25,0,4
CN(C)c1ccc(/C=N/NC(=O)C[n+]2ccccc2)cc1,1,0,-4,-10,53,x,10,6,-14
Cc1ccc(S(=O)(=O)NCCOc2nc(N(C)C)nc(N3CCOCC3)n2)cc1,28,7,1,-14,95*,-7,13,11,-13
CCOC(=O)N1CCC(N(C(=O)Nc2ccc(Cl)c(Cl)c2)C(C)CC)CC1 (stereo not drawn),x,-2,1,12,65*,-20,31,20,-37
Nc1nonc1-n1nnc(C(=O)N/N=C/c2ccncc2)c1CSc1ccccc1,x,0,-31,3,62*,-22,27,20,2
Cc1cc(/C=N/n2cnnc2)c(C)n1-c1ccc(OCc2ccccc2F)cc1,x,1,-64,-2,60*,x,68*,27*,27*
Cc1cc(NC(=O)Cc2ccccc2)c2ccccc2n1,-29,-1,-28,29,66*,-43,59*,37*,30*
O=C(OC1CCOC1=O)c1ccc(Cl)c(S(=O)(=O)N2CCOCC2)c1 (stereo not drawn),-7,0,25,-4,-2,x,x,x,x
CCCn1c(N2CCN(C(=O)NCc3ccccc3)CC2)nc2ccccc21,-25,1,-3,-3,57*,-11,34,20,-90
CSC1=NC(=O)/C(=C\c2cccc3ccccc23)S1,5,2,19,2,36,x,x,x,x
COc1ccccc1N1CCN(/N=C/c2ccc(O)c(O)c2)CC1,x,x,-63,34,55,4,25,1,18
COc1ccc(-c2cc(C(F)(F)F)nc(SCc3cccc(C(=O)O)c3)n2)cc1,x,-1,15,-15,-1,x,x,x,x
O=c1c2c(n3nnnc3n1Cc1ccccc1)-c1ccccc1CC21CCCC1,-22,2,5,19,9,x,x,x,x
NC(N)=NN=C(c1ccc(F)cc1)c1ccc(C(F)(F)F)cc1,49,-2,x,x,57*,x,36,50*,-43
COCCNC(=O)CSc1nc(N)c(NC(=O)c2ccccc2F)c(=O)[nH]1,x,-1,0,-2,-7,-18,x,x,x
Cc1cc(Nc2ccccc2)nc(NCc2ccccc2)n1,-16,0,-43,36,68*,-28,58*,33*,25*
CCN(CC)S(=O)(=O)c1ccc(S(=O)(=O)N2CCCC(C(=O)NC3CC3)C2)cc1 (stereo not drawn),x,0,-9,32,60*,-4,46*,11,9
Cc1cccc2sc(NC(=O)c3ccc(Cl)s3)nc12,31,-3,-56,-9,-23,x,x,x,x
SMILES,TAG inh,hiPSC survival,697 NFkB inh,Jurkat NFkB inh,Gli-Sufu antag,Hep lipid drop,Gli-Sufu confirm,Gli cytotox,Wnt3a cs
O=C(COC(=O)CSc1ccc(F)cc1)NC1CC1,-7,8,x,x,x,x,x,x,x
O=C(Cn1nc(-c2cccc(Cl)c2)ccc1=O)Nc1cccnc1,x,0,11,14,3,x,x,x,x
Cc1ccc(-n2[nH]c(=O)c3cccnc32)cc1,x,3,25,9,4,x,x,x,x
COC(=O)c1cc(S(=O)(=O)N2CCN(c3ccc([N+](=O)[O-])cc3)CC2)c[nH]1,x,0,-7,16,51,18,21,-1,-68
CCOc1ccc(CNc2nnnn2C)cc1,x,1,26,20,3,6,x,x,x
CCc1ccc(-c2nc(CSCC(=O)NCc3ccco3)c(C)o2)cc1,-9,-2,x,x,84*,-23,88*,-2,46*
COc1ccccc1/C=C(/NC(=O)c1ccc(Cl)cc1Cl)C(=O)O,-8,0,-28,-21,15,10,x,x,x
CCOc1ccccc1NC(=O)CCN1CCN(S(=O)(=O)c2ccc(Br)cc2)CC1,32,7,-7,-6,53,-10,17,19,-74
O=C(C[C@@H]1C/C=C\C[C@@H](NC(=O)OCC2c3ccccc3-c3ccccc32)C(=O)OC[C@@H](Cc2ccccc2)NC1=O)NCCO,-52,-3,-6,-6,54,x,62*,28*,-69
COc1ccc(CNc2ncnc3c2[nH]c2ccccc23)cc1,-22,-1,4,31,53,-54,64*,16,24
Cc1ccc(S(=O)(=O)Nc2ccc(-n3c(C)nc4ccccc4c3=O)cc2)cc1,-4,0,-17,-6,82*,x,20,21,-10
COc1cc(NC(=O)c2ccc([N+](=O)[O-])o2)ccc1NC(=O)c1cccs1,84,-1,27,25,0,12,x,x,x
COc1ccc(C(CNC(=O)c2cc(S(=O)(=O)N3CCN(c4ccccc4)CC3)ccc2Cl)N(C)C)cc1 (stereo not drawn),11,0,-17,17,68*,x,21,13,-43
COc1ccc(CCNC(=O)C2CCN(S(=O)(=O)c3cccc4cccnc34)CC2)cc1OC,x,0,5,-3,52,-25,23,0,-17
COc1ccc(NC(=O)CSc2nnc(-c3cccc(O)c3)o2)cc1,x,0,26,-33,5,32,x,x,x
Cc1ccc(C(=O)Nc2ccc(N3CCN(C(=O)c4cccs4)CC3)cc2)c(Cl)c1,x,0,-25,18,-1,-18,x,x,x
